Legend:
[1] = Cardiovascular activity in guinea pig spontaneously beating right atrium assessed as negative chronotropic activity by measuring decrease of atrial rate at 10^-4 M relative to control; assay type: functional; details: Cavia porcellus, Cardiac atrium
[2] = Cardiovascular activity in guinea pig left atrium assessed as negative inotropic activity by measuring decrease of 1 Hz-induced tension at 10^-5 M relative to control; assay type: functional; details: Cavia porcellus, Cardiac atrium
[3] = Cardiovascular activity in guinea pig left atrium assessed as negative inotropic activity by measuring decrease of 1 Hz-induced tension; assay type: functional, tissue-based; details: Cavia porcellus, Cardiac atrium
Method in brief: (§1)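 Log concentration–response curves fitted by probit analysis (Litchfield and Wilcoxon), n = 4–7. They were not calculated when the maximum effect was below 50%.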

Aorta [4] = assay: Vasorelaxant activity in guinea pig K+-depolarized guinea pig aortic strip assessed as inhibition of calcium-induced contraction at 5 x 10^-5 M relative to control; assay type: functional; details: Cavia porcellus
[5] = Cardiovascular activity in guinea pig left atrium assessed as negative inotropic activity by measuring decrease of 1 Hz-induced tension at 10^-4 M relative to control; assay type: functional; details: Cavia porcellus, Cardiac atrium
[6] = Cardiovascular activity in guinea pig spontaneously beating right atrium assessed as negative chronotropic activity by measuring decrease of atrial rate; assay type: functional; details: Cavia porcellus, Cardiac atrium; method in brief: as §1
TT = assay: Inhibition of T-type calcium channel expressed in human TT cells using Ba2+ as charge carrier at 10 uM by patch clamp electrophysiological assay relative to control; assay type: cell-based
Method in brief: (§2)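 Whole-cell patch clamp with Ba2+ currents. L-type current was recorded in transfected CHO cells and T-type current in TT cells, whose only voltage-gated Ca2+ currents are T-type. The read-out was percent decrease in peak current, comparing the mean of five consecutive steady-state sweeps in control and in drug. Results are mean ± SEM, n = 5–7 cells per group.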

[7] = Cardiovascular activity in guinea pig left atrium assessed as negative inotropic activity by measuring decrease of 1 Hz-induced tension at 5 x 10^-5 M relative to control; assay type: functional; details: Cavia porcellus, Cardiac atrium
[8] = Vasorelaxant activity in guinea pig K+-depolarized guinea pig longitudinal smooth muscle assessed as inhibition of calcium-induced contraction; assay type: functional, Cavia porcellus
Aorta [9] = assay: Vasorelaxant activity in guinea pig K+-depolarized guinea pig aortic strip assessed as inhibition of calcium-induced contraction at 10^-4 M relative to control; assay type: functional; details: Cavia porcellus
[10] = Cardiovascular activity in guinea pig spontaneously beating right atrium assessed as negative chronotropic activity by measuring decrease of atrial rate at 5 x 10^-5 M relative to control; assay type: functional; details: Cavia porcellus, Cardiac atrium
CHO = assay: Inhibition of L-type alpha9beta3alpha2/gamma4 calcium channel expressed in CHO cells using Ba2+ as charge carrier at 10 uM by patch clamp electrophysiological assay relative to control; assay type: cell-based; method in brief: as §2
[11] = Vasorelaxant activity in guinea pig K+-depolarized guinea pig longitudinal smooth muscle assessed as inhibition of calcium-induced contraction at 10^-5 M relative to control; assay type: functional; details: Cavia porcellus
Method in brief: (§3)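 Guinea-pig longitudinal smooth muscle depolarized with K+ (80 mM). Percent inhibition of calcium-induced contraction was measured at single concentrations of 10^-4 M, 5 × 10^-5 M or 10^-5 M. Results are mean ± SEM.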

[12] = Cardiovascular activity in guinea pig left atrium assessed as negative inotropic activity by measuring decrease of 1 Hz-induced tension in presence of adenosine A1 receptor antagonist DPCPX; assay type: functional, tissue-based; details: Cavia porcellus, Cardiac atrium
Method in brief: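 Negative inotropic concentration–response determined in the presence of the A1 antagonist DPCPX at 1 μM.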

[13] = Vasorelaxant activity in guinea pig K+-depolarized guinea pig longitudinal smooth muscle assessed as inhibition of calcium-induced contraction at 10^-4 M relative to control; assay type: functional; details: Cavia porcellus; method in brief: as §3
[14] = Cardiovascular activity in guinea pig spontaneously beating right atrium assessed as negative chronotropic activity by measuring decrease of atrial rate at 10^-5 M relative to control; assay type: functional; details: Cavia porcellus, Cardiac atrium
[15] = Vasorelaxant activity in guinea pig K+-depolarized guinea pig longitudinal smooth muscle assessed as inhibition of calcium-induced contraction at 5 x 10^-5 M relative to control; assay type: functional; details: Cavia porcellus; method in brief: as §3
[16] = Cardiovascular activity in guinea pig left atrium assessed as negative inotropic activity by measuring decrease of 1 Hz-induced tension at 5 x 10^-6 M relative to control; assay type: functional; details: Cavia porcellus, Cardiac atrium
Aorta [17] = assay: Vasorelaxant activity in guinea pig K+-depolarized guinea pig aortic strip assessed as inhibition of calcium-induced contraction; assay type: functional, tissue-based; details: Cavia porcellus; method in brief: as §1

SMILES	inhibition at 100 µM [1] [%]	inhibition at 10 µM [2] [%]	EC50 [3] [nM]	inhibition at 100 µM [5] [%]	inhibition (TT) [%]	IC50 [8] [nM]	inhibition at 100 µM (Aorta [9]) [%]	inhibition (CHO) [%]	further results
CCOc1nc(SCc2ccccc2)nc(NC(C)=O)c1N(Cc1ccccc1)Cc1ccccc1	44	64	270	–	–	–	–	–	inhibition at 50 µM (Aorta [4]): 20%
Nc1nc(SCc2ccccc2)[nH]c(=O)c1N(Cc1ccccc1)Cc1ccccc1	80	–	3160	60	–	–	–	–	EC30 [6]: 8630 nM; inhibition at 50 µM (Aorta [4]): 2%
CCn1c(SCc2ccccc2)nc(NC(C)=O)c(N(Cc2ccccc2)Cc2ccccc2)c1=O	–	–	290	–	15.2	1480	25	58	inhibition at 50 µM [7]: 66%; EC30 [6]: 14100 nM; inhibition at 50 µM [10]: 72%; inhibition [11]: 90%
CCn1c(SCc2ccccc2)nc(N)c(N(Cc2ccccc2)Cc2ccccc2)c1=O	63	–	450	56	11.9	2910	7	60.7	EC50 [12]: 500 nM; inhibition [13]: 94%; EC30 [6]: 18100 nM
COCCSc1nc(NC(C)=O)c(N(CCOC)CCOC)c(=O)[nH]1	–	–	960	90	–	–	2	–	inhibition at 50 µM [10]: 6%
CCOc1nc(SCCOC)nc(N)c1N(CCOC)CCOC	45	–	310	–	–	–	22	–	inhibition at 50 µM [7]: 79%
COCCSc1nc(N)c(N(CCOC)CCOC)c(=O)[nH]1	–	93	340	–	–	–	10	–	inhibition at 10 µM [14]: 13%
CCCSc1nc(NC(C)=O)c(N(CCC)CCC)c(=O)n1CC	–	–	530	–	22.3	4860	–	56	inhibition at 50 µM [7]: 60%; inhibition at 50 µM [10]: 13%; inhibition at 50 µM (Aorta [4]): 13%; inhibition [11]: 72%
CCn1c(SCCOC)nc(N)c(N(CCOC)CCOC)c1=O	11	76	230	–	24.7	21500	33	52	inhibition [13]: 60%
CC(=O)Nc1nc(SCc2ccccc2)[nH]c(=O)c1N(Cc1ccccc1)Cc1ccccc1	95	–	1410	90	–	–	31	–	EC30 [6]: 6790 nM
CCOc1nc(SCCOC)nc(NC(C)=O)c1N(CCOC)CCOC	3	80	620	–	–	–	10	–	–
CCCSc1nc(N)c(N(CCC)CCC)c(=O)n1CC	–	56	600	–	35.3	3390	28	54	inhibition at 50 µM [10]: 22%; inhibition [15]: 93%
CCn1c(SCCOC)nc(NC(C)=O)c(N(CCOC)CCOC)c1=O	2	–	770	81	12.3	23800	2	37	inhibition [13]: 91%
CCCSc1nc(NC(C)=O)c(N(CCC)CCC)c(OCC)n1	–	–	1000	–	–	–	23	–	inhibition at 50 µM [7]: 71%; inhibition at 10 µM [14]: 2%
CCCSc1nc(N)c(N(CCC)CCC)c(OCC)n1	27	68	150	–	–	10700	16	–	inhibition [13]: 83%
CCCSc1nc(NC(C)=O)c(N(CCC)CCC)c(=O)[nH]1	–	–	280	–	–	–	30	–	inhibition at 5 µM [16]: 62%; inhibition at 10 µM [14]: 7%
CCCSc1nc(N)c(N(CCC)CCC)c(=O)[nH]1	–	–	1960	87	–	13900	54	–	IC50 (Aorta [17]): 14900 nM; inhibition at 50 µM [10]: 39%; inhibition [15]: 87%
CCOc1nc(SCc2ccccc2)nc(N)c1N(Cc1ccccc1)Cc1ccccc1	33	–	1490	62	–	–	–	–	inhibition at 50 µM (Aorta [4]): 2%
